# Rows were chosen to be rich in hits. Some 1.2% of all compounds tested hit in one or more screens of this group.
# CaV13 ICDI inh – Primary screen for inhibitors of IQ motif and Ca2+-dependent inactivation inhibitor domain binding in CACNA1D, Förster resonance energy transfer in living cells, …. HEK cells, CFP/YFP FRET ICDI-IQ, plate reader, 10 min; percent FRET-ratio fall versus neutral wells. inhibition, % at 12.3 µM. 340,000 compounds, 0.098% hits. AID 743397;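 active = mean replicate inhibition of at least 30% and at least 1% of replicates passing that level; inconclusive = only one of the two criteria is met; inactive = neither criterion is met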;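 also: 0% = median of the neutral control wells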
# Runt-SMMHC FRET – inhibitors of RUNX1 Runt–CBFb-SMMHC binding, primary screen, biochemical, FRET, Cerulean-Runt, Venus-CBFb-SMMHC, uHTS; Cerulean-Runt/Venus-CBFb-SMMHC FRET ratio 530/480, 1 h; inhibition, % at 20 µM; 220,000 compounds, 0.74% hits; AID 1434, 2008;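 active = mean inhibition across duplicate retests at 20 µM reaching about 50%, limit read from the data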;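 also: 0% = DMSO wells and 100% = wells with excess untagged CBFb-SMMHC; inhibitors lower the FRET ratio by blocking Runt binding to CBFb-SMMHC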
# Target sequence (Q01196 whole entry, looked up): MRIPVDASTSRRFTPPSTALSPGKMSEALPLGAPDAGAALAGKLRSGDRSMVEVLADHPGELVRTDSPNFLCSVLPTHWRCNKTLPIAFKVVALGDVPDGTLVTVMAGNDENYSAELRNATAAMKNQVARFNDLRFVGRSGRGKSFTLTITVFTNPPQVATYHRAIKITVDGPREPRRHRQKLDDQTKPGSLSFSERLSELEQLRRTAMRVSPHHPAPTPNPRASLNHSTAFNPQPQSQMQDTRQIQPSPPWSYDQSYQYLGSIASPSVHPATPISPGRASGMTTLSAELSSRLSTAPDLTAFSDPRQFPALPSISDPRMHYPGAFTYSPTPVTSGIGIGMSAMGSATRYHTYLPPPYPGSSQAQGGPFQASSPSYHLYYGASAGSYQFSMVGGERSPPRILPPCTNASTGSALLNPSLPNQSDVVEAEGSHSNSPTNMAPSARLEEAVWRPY
# Target sequence (Q13951 whole entry, looked up): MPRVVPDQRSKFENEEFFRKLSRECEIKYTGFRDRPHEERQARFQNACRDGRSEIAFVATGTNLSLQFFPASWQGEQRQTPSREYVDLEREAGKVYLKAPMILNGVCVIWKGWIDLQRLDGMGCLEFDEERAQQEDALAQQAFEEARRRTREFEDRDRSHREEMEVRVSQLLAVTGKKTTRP
# Runt-CBFb FRET – inhibitors of RUNX1 Runt–CBFb binding, primary screen, biochemical, FRET, Cerulean-Runt, Venus-CBFb, uHTS; Runt-related transcription factor 1 (Homo sapiens) + Core-binding factor subunit beta …; Cerulean-Runt/Venus-CBFb FRET ratio 530/480, 1 h; inhibition, % at 20 µM; 220,000 compounds, 0.46% hits; AID 1496, 2009;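 active = inhibition over about 50% at 20 µM in the single-dose screen, limit read from the data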;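 also: 0% = DMSO wells and 100% = excess unlabeled CBFb competitor control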
#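 Schedule: protein complex preformed 1 h, compound exposure 1 h, room temperature, dark; test system: Cerulean-labeled Runt domain protein; amount: 100 nM per protein; buffer or medium: Tris 50 mM pH 7.5, KCl, K2SO4, 0.01% BSA; read-out: loss of energy transfer signal; detection: FRET fluorescence; controls: 5 µM unlabeled CBFb as full-inhibition high control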
# RanGTP-Impb inh – inhibitors of RanGTP-importin-beta interaction, primary screen, biochemical, FRET, CFP-Ran, YFP-importin-beta, homogeneous | cell-free CFP-Ran/YFP-importin-beta FRET ratio | AID 2216, 2009 | inhibition, % (concentration not given with the values) | 300,000 compounds, 1.1% hits | Ran GTPase (GTP-bound) - importin-beta complex;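 active = more than half of the replicate wells show a fall in the fluorescence ratio signal beyond about 16%, limit read from the data, passing the limit was not always enough; inconclusive = exactly half of the replicate wells pass the set limit; inactive = fewer than half of replicates pass the limit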;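 also: 0% = DMSO wells and 100% = Ran loaded with GDP instead of GTP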
# Starred values were filed as active, the others as inactive; ? = inconclusive; nt = no result shown; + = active, no number.
SMILES,CaV13 ICDI inh,Runt-SMMHC FRET,Runt-CBFb FRET,RanGTP-Impb inh
COc1ccc(C)cc1S(=O)(=O)Nc1ccccc1,-4,-1,0,7
COC(=O)c1c(Cl)c2n3ccccc3c(C)c(-c3ccccc3)c-2c1C(=O)OC,-5,-7,1,19*
CCCNC(=O)c1c(N)n(-c2cc(OC)cc(OC)c2)c2nc3ccccc3nc12,-1,109*,33,58*
COc1cc(Cl)c(C)cc1NC(=O)c1ccccc1NC(=O)CN1CCOCC1,-4,nt,nt,2
Cc1ccccc1C(=O)NC1CCN(CC(=O)N2CCCCC2C)CC1 (centres undefined),-5,nt,nt,-4
COc1ccccc1NC(=O)CSc1nnc(-c2ccc(NC(C)=O)cc2)n1C,-8,-4,-3,5
COc1ccccc1[C@@H]1C(c2cccc(Cl)c2)=NN(c2ccccc2)[C@H]1C(=O)N1CCOC1=O,nt,73*,32,27*
Cc1cccn2c(=O)c3cc(C(=O)NCCN4CCOCC4)c(=N)n(Cc4ccc(F)cc4)c3nc12,102*,nt,nt,162*
C[C@H](NC(=O)c1nc[nH]c1C(=O)N[C@@H](Cc1ccccc1)C(=O)OCc1ccccc1)C(=O)OCc1ccccc1,15,nt,nt,0
Cc1cccn2c(=O)c3cc(C(=O)NC4CCCCC4)c(=N)n(Cc4ccc(F)cc4)c3nc12,1,nt,nt,-2
COc1ccc(-n2c(O)c(C=Nc3ccccc3)c3ccccc3c2=O)cc1OC,-8,71,22,-4
COCCCn1c(C(=O)N2CCOCC2)cc2c(=O)n3cccc(C)c3nc21,-3,nt,nt,-1
CC(C)c1ccc(/C=C(/C#N)c2nnc(NC(=O)c3ccccc3)s2)cc1,-8,77,-6,-8
Cc1cc(C)c2cc(C#N)c(N3CCCC3)nc2c1,-4,38,11,nt
CCOC(=O)c1c(-c2ccsc2)csc1N,nt,-3,7,0
CCOC(=O)c1sc(Nc2nc3ccc(OC)cc3s2)cc1C,-6,62*,6,-1
COc1ccc(-c2ccc(-c3noc(-c4ccccc4OC)n3)c(OC)n2)cc1,nt,44,14,35*
CCOC(=O)c1cc2c(=O)n3ccccc3nc2n(Cc2ccco2)c1=NC(=O)c1ccc(OC)cc1,-15,86*,89*,-1
CC1(C)CC(=O)C=C(Nc2ccc(F)c(Cl)c2)C1,-20,nt,nt,4
O=C(NNC(=O)C12CC3CC(CC(C3)C1)C2)c1csc(N2CCOCC2)n1,-5,nt,nt,8
Cc1ccc2[nH]c(=O)c(CN(CCc3ccccc3)Cc3nnnn3CC3CCCO3)cc2c1 (centres undefined),-9,-16,4,-4
O=C(COc1ccc(S(=O)(=O)N2CCOCC2)cc1)Nc1ccccc1C(F)(F)F,-5,2,2,27*
Cc1ccccc1C(=O)NCC(=O)NCC1(N2CCOCC2)CCCCC1,-6,nt,nt,3
COc1cccc(/C=N/NC(=O)c2ccccc2N(Cc2ccccc2)S(=O)(=O)c2ccccc2)c1OC,-2,-6,-2,-3
N#Cc1c(NCCO)nc(NCc2ccccc2)c2c1CCN(Cc1ccccc1)C2,nt,79*,32,137*
SMILES,CaV13 ICDI inh,Runt-SMMHC FRET,Runt-CBFb FRET,RanGTP-Impb inh
Cc1cc2c(c(=O)n1C)C(Cc1ccccc1)C(C#N)=C(N)O2 (centres undefined),-3,146*,123*,63*
COC(=O)c1cc(S(=O)(=O)NCC2CCN(Cc3cc(C)ccc3C)CC2)c[nH]1,-3,nt,nt,3
C/C(=N\NC(=O)c1nnn(-c2nonc2N)c1C(C)C)c1cc(C)sc1C,-6,nt,nt,97*
Cc1c(C(=O)NCCN(C)C)oc2ccc(S(=O)(=O)N3CCC4(CC3)OCCO4)cc12,-3,nt,nt,23*
COc1cc(C(=S)N2CCCCC2)ccc1O,nt,-115,18,nt
Cc1ccc(-c2nc(N)s[n+]2-c2ccccc2)cc1,23,65*,9,6
N#CC1=C(N)Oc2cc(N)ccc2C1C1CC=CCC1 (centres undefined),-2,41,42,141*
CCC(=O)Nc1nn(CC(C)C)c2nc3ccc(C)cc3cc12,-16,nt,nt,24*
COc1ccc(CC(=O)Nc2nc(OCCN3CCCC3=O)cnc2-c2cccc(C(F)(F)F)c2)cc1,-6,nt,nt,nt
Cc1ccc2nc3c(cc(C#N)c(=N)n3Cc3cccnc3)c(=O)n2c1,nt,nt,nt,94*
CN1CCCC1CCNc1ccc2oc3ccccc3c(=O)c2c1 (centres undefined),-15,nt,nt,-73
COC(=O)[C@]12C[C@H](CC(=O)N3CCSCC3)C(=O)N(CCC3=CCCCC3)C1=C[C@H](COCc1ccccc1)O[C@@H]2C,-7,nt,nt,nt
Cc1ccc(-c2cc(-c3ccccc3)[nH]c(=S)c2C#N)cc1,-4,1,5,-1
CCc1cccc(C)c1NC(=S)N(CCN(C)C)Cc1cccs1,-7,2,2,54*
CCC1C2CN(C(C)=O)CC=C2C(C#N)=C(N)C1(C#N)C#N (centres undefined),-7,25,8,0
C[C@H](O)[C@@H]1CN2CCc3c([nH]c4c(-c5ccccc5)cccc34)[C@@H]2C[C@@H]1N(C)C(=S)NCCc1ccccc1,-5,nt,nt,nt
COCCOC(=O)C(C#N)c1nc2ccccc2nc1N1CCCC1 (centres undefined),-4,30,13,9
CCCCCCCCCCSc1n[nH]c(N)n1,11,-1,-6,2
Cc1cccc(NC(=S)N/N=C/c2cccc([N+](=O)[O-])c2)c1,nt,0,1,-1
CCCCCNC(=O)C(C1CC1)n1c(=O)c(-c2cc3ccccc3[nH]2)nc2ccccc21 (centres undefined),0,nt,nt,nt
CCOC(=O)c1cc2c(=O)n3ccccc3nc2n(Cc2ccco2)c1=NC(=O)c1ccccc1OC,-2,86*,89*,62*
CC(NC(=O)OC(C)(C)C)C(=O)Oc1cc2oc(=O)cc(-c3ccccc3)c2cc1Cl (centres undefined),nt,79*,19,1
Cc1ccc2c(c1)CC1(CN2C)C(=O)OC2(CCCCC2)OC1=O,-9,-30,-4,26*
CCc1cccc(Nc2c3c(nc4ncnn24)CCC3)c1,-2,-1,2,-2
COc1cccc2c1nc(C)c1cc(C)oc12,-6,3,-1,33*
SMILES,CaV13 ICDI inh,Runt-SMMHC FRET,Runt-CBFb FRET,RanGTP-Impb inh
NC(=O)c1nsc(C(=O)N(Cc2ccc(F)cc2)C(C(=O)NC2CCCC2)c2ccco2)c1N (centres undefined),-3,nt,nt,5
C[C@H](NC(=O)c1nc[nH]c1C(=O)N[C@@H](Cc1ccccc1)C(=O)OC(C)(C)C)C(=O)OCc1ccccc1,35*,nt,nt,-1
CCN1CCc2c(sc(NC(=O)c3ccc(S(=O)(=O)N4CC(C)OC(C)C4)cc3)c2C(N)=O)C1 (centres undefined),-1,nt,nt,28*
Nc1nc(N)c2nc(-c3ccccc3)c(N)nc2n1,-5,56*,26,-1
C[C@H]1COC(=O)[C@@H](Cc2ccc(F)cc2)C/C=C\C[C@@H](CC(=O)N[C@@H](CO)Cc2ccccc2)C(=O)N1,-12,nt,nt,nt
N#CCC(=O)N/N=C/c1ccc(N2N=C(c3ccccc3)CC2c2ccccc2)cc1 (centres undefined),-15,nt,nt,99*
